Drawing on ChEMBL document CHEMBL3286396, “Discovery and Synthesis of C-Nucleosides as Potential New Anti-HCV Agents” (ACS Med Chem Lett, 2014), this text covers EC50, CC50 and IC50 for eight compounds.

For data set [1], the system named is Hepatitis C virus. As to the kind of experiment: Antiviral activity against Hepatitis C virus genotype 1b infected in human HuH7 cells assessed as inhibition of subgenomic replicon RNA replication after 72 hrs by luciferase reporter assay. It counts as functional, cell-based, Hepacivirus hominis. Conditions: Huh-7, 72 h. Background: Replicon systems follow genome replication, usually without infectious particles.

A short description of data set [2]: Cytotoxicity against human HuH7 cells by MTT assay. It counts as cell-based, Huh-7. A digest of the protocol: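 Huh-7-derived HCV replicon cell lines were used, with MTT as the vital dye read-out.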
Data set [3] can be described thus: Inhibition of N-terminal His6-tagged Hepatitis C virus genotype 1b isolate Con1 NS5B RNA-dependent RNA polymerase activity by plate reader analysis.
In data set [4] the test system is Hepatitis C virus. As to the kind of experiment: Antiviral activity against Hepatitis C virus assessed as inhibition of subgenomic replicon RNA replication. It counts as functional, organism-based, Hepacivirus hominis.
Data set [5] deals with T1, DNA polymerase alpha catalytic subunit (Homo sapiens, UniProt P09884).
T1 sequence (P09884 whole entry): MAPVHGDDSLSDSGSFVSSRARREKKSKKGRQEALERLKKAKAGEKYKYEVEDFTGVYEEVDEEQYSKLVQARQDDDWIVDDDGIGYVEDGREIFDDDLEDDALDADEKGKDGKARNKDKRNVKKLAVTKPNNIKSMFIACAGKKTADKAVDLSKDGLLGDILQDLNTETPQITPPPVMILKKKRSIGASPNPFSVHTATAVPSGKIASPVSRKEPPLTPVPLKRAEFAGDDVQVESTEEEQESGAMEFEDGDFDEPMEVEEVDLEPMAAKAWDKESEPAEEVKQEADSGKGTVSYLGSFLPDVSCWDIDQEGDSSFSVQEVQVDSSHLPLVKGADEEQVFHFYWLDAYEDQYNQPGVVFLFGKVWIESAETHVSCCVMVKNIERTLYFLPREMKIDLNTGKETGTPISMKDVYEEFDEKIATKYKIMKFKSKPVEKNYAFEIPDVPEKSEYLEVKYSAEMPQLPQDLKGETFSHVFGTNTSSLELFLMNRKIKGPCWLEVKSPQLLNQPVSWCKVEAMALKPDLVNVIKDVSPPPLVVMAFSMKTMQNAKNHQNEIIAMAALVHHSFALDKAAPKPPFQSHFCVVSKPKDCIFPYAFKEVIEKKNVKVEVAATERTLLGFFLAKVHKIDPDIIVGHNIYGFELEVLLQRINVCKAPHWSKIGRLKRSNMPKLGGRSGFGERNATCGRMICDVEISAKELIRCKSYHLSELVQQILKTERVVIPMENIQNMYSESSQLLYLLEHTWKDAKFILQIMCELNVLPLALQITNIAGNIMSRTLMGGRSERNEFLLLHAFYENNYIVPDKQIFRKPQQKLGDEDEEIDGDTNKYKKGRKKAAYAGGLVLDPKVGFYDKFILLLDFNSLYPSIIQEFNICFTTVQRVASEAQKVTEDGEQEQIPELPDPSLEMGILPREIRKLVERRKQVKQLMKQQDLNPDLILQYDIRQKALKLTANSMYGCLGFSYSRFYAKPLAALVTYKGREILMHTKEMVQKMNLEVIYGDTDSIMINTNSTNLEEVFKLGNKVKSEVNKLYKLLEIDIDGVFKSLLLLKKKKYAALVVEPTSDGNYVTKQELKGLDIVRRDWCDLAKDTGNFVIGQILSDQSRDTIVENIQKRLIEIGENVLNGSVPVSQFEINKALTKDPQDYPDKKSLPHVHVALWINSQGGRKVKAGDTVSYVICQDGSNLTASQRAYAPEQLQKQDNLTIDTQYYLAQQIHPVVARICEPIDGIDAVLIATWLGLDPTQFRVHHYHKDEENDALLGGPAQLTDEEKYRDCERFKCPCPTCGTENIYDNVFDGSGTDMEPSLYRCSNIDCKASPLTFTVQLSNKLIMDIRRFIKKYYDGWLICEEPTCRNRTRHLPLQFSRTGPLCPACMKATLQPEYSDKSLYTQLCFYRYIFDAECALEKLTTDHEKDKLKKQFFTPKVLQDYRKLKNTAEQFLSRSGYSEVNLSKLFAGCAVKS
As to the kind of experiment: Inhibition of human DNA polymerase alpha. A digest of the protocol:
(§1)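 The nucleoside was tested in its triphosphate form against human DNA polymerases α, β and γ.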

A further data set has as its target DNA polymerase beta (Homo sapiens, UniProt P06746). As to the kind of experiment: Inhibition of human DNA polymerase beta. A digest of the protocol: as §1
Data set [6] concerns the target T2, DNA polymerase subunit gamma-1 (Homo sapiens, UniProt P54098).
T2 sequence (P54098 whole entry): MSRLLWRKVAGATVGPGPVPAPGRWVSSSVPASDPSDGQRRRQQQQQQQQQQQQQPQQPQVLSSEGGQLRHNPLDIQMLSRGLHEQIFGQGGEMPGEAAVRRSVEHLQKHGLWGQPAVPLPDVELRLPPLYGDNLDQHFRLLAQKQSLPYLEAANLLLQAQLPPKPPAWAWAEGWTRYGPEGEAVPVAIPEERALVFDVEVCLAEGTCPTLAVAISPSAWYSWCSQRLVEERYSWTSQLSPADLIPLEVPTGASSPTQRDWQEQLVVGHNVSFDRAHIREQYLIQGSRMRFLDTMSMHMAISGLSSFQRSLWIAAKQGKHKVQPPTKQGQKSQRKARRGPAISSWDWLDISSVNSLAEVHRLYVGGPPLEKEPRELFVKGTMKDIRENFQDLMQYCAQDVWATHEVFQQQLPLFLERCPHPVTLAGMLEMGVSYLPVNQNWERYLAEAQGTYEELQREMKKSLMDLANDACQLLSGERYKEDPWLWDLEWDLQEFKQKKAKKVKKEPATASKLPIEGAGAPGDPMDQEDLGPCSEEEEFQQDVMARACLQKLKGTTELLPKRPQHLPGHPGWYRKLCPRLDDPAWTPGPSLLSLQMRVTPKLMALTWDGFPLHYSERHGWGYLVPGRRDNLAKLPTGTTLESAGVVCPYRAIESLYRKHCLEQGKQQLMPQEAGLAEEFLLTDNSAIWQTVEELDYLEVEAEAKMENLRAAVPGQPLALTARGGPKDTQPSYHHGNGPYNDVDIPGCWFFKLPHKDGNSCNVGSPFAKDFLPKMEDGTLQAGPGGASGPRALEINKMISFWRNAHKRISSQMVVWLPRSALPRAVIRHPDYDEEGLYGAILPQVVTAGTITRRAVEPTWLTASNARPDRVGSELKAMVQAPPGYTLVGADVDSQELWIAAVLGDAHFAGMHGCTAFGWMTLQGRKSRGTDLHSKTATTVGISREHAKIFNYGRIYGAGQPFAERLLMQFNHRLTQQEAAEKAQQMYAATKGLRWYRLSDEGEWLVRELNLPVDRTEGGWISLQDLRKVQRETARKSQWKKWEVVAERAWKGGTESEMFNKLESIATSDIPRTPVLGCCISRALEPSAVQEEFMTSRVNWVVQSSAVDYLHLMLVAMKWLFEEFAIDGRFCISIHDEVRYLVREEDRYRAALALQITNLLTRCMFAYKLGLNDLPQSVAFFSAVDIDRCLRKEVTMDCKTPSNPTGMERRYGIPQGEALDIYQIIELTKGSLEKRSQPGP
The data set is described as follows: Inhibition of human DNA polymerase gamma. Summed up:
as §1

Data set [7] can be described thus: Inhibition of Hepatitis C virus NS5B RNA-dependent RNA polymerase activity. The arrangement: species or system Hepacivirus hominis.

The structures appear in SMILES notation. Where only a bound is given, the exact number is not on record here.

One may read the EC50 as the concentration giving half of the maximal effect. Usually CC50 stands for the concentration giving 50% cytotoxicity. A low value points to harm at low concentration. By IC50 is commonly meant the concentration at which inhibition is half-maximal. Regarding `C[C@@]1(O)[C@H](O)[C@@H](CO)O[C@H]1c1cnc2c(N)ncnn12`, the EC50 with Hepatitis C virus [1] turned out to be 1300 nM. Besides, the CC50 in data set [2] stood at 34000 nM. Also, in data set [3], it took 550 nM to reach half-maximal inhibition (IC50).
With `C[C@@]1(O)[C@H](O)[C@@H](CO)O[C@H]1c1cnc2c(=O)[nH]c(N)nn12`, the EC50 in the data set on Hepatitis C virus [1] was above 100000 nM. In data set [2], this compound registered a CC50 above 100000 nM. In addition, the IC50 in data set [3] was determined as 310 nM.
Regarding `C[C@@]1(O)[C@H](O)[C@@H](CO)O[C@H]1n1ccc2c(O)nc(N)nc21`, the EC50 in the data set with Hepatitis C virus [4] is above 50000 nM.
With `C[C@@]1(O)[C@H](O)[C@@H](CO)O[C@H]1c1ccc2c(=O)[nH]c(N)nn12`, the EC50 in the data set with Hepatitis C virus [1] was above 100000 nM. Moreover, in data set [2], the CC50 was above 100000 nM. Besides, in data set [3], half-maximal inhibition (IC50) required 210 nM.
With `C[C@@]1(O)[C@H](O)[C@@H](CO)O[C@H]1c1cnn2c(N)ncnc12`, the EC50 with Hepatitis C virus [1] is above 100000 nM. Also, the CC50 in data set [2] is above 100000 nM. In data set [3], this compound had an IC50 of 33000 nM.
As for `C[C@@]1(O)[C@H](O)[C@@H](COP(=O)(O)OP(=O)(O)OP(=O)(O)O)O[C@H]1c1ccc2c(N)ncnn12`, the IC50 (in data set [5]; against DNA polymerase beta; in data set [6]) was above 100000 nM throughout.
`C[C@@]1(O)[C@H](O)[C@@H](CO)O[C@H]1n1cnc2c(=O)[nH]c(N)nc21` [2'-B-METHYL-GUANOSINE]: in the data set with Hepatitis C virus [4], the EC50 was 2000 nM.
As to `C[C@@]1(O)[C@H](O)[C@@H](CO)O[C@H]1n1ccc2c(N)ncnc21` [BETA-2'-C-METHYL-7-DEAZA-ADENOSINE], the values for the EC50 in the data set on Hepatitis C virus [1] and in the data set with Hepatitis C virus [4] were 200 nM and 300 nM, respectively. In addition, the CC50 in data set [2] was above 100000 nM. Also, the IC50 in data set [7] was 70 nM; in data set [3] it was 200 nM.
